{"source": "ChEMBL document CHEMBL3286381", "about": "(J Med Chem, 2014)", "assay_type_in_all_cases": "ADME, cell-based", "conditions_in_all_cases": "cos-7, 1 h", "key": {"[1]": {"biological_target": "T1, Ectonucleoside triphosphate diphosphohydrolase 2 (Homo sapiens, UniProt Q9Y5L3)", "T1 sequence (Q9Y5L3 whole entry)": "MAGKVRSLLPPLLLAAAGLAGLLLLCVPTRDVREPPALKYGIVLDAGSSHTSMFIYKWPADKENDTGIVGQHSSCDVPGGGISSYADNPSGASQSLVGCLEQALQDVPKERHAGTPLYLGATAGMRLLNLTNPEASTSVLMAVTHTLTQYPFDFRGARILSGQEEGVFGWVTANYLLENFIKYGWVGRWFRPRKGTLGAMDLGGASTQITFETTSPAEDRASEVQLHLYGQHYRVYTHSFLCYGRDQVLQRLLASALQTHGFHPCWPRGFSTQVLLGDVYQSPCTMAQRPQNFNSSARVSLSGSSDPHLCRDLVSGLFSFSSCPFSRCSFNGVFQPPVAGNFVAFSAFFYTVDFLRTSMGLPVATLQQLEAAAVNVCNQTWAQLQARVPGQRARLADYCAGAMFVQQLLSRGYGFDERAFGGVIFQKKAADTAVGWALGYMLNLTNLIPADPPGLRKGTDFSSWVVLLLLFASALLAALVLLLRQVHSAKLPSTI", "assay": "Drug metabolism assessed as human NTPDase-2-mediated compound hydrolysis expressed in African green monkey COS7 cells at 100 uM after 1 hr by HPLC analysis", "outline": "(§1)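 Protein extracts are from COS-7 cells transiently transfected with human NTPDase1, 2, 3 or 8. The incubation uses Tris–Ringer buffer pH 7.3 at 37 °C with 3 min extract preincubation. Analogue is added alone at 100 μM final. […] Three experiments in triplicate.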"}, "[2]": {"biological_target": "T2, Ectonucleotide pyrophosphatase/phosphodiesterase family member 1 (Homo sapiens, UniProt P22413)", "T2 sequence (P22413 whole entry)": "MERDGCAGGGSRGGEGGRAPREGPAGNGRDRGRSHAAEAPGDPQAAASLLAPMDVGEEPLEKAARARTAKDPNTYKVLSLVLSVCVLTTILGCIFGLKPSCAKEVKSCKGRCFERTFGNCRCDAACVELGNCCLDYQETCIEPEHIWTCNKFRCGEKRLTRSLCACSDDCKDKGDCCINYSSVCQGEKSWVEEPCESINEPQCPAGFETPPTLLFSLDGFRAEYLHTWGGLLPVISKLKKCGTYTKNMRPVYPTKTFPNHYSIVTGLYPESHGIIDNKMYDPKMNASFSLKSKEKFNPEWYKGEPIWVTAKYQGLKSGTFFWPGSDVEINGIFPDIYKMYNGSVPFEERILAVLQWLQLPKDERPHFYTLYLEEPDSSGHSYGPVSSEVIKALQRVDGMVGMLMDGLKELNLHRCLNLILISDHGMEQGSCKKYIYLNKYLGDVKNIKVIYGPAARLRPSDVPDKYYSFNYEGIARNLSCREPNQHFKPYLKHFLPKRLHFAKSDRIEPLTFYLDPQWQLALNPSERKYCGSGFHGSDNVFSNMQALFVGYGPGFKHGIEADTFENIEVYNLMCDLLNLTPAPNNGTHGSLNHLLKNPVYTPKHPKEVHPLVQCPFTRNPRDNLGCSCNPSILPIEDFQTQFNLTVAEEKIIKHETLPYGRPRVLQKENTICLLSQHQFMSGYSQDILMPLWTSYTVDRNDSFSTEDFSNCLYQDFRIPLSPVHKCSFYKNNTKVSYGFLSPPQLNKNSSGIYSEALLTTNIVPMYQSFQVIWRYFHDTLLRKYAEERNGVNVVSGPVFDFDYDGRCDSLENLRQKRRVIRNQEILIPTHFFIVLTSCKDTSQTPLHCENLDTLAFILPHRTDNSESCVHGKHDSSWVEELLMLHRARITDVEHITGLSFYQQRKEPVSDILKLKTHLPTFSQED", "assay": "Drug metabolism assessed as human NPP1-mediated compound hydrolysis expressed in African green monkey COS7 cells at 100 uM after 1 hr by HPLC analysis"}, "[3]": {"biological_target": "T3, Ectonucleoside triphosphate diphosphohydrolase 1 (Homo sapiens, UniProt P49961)", "T3 sequence (P49961 whole entry)": "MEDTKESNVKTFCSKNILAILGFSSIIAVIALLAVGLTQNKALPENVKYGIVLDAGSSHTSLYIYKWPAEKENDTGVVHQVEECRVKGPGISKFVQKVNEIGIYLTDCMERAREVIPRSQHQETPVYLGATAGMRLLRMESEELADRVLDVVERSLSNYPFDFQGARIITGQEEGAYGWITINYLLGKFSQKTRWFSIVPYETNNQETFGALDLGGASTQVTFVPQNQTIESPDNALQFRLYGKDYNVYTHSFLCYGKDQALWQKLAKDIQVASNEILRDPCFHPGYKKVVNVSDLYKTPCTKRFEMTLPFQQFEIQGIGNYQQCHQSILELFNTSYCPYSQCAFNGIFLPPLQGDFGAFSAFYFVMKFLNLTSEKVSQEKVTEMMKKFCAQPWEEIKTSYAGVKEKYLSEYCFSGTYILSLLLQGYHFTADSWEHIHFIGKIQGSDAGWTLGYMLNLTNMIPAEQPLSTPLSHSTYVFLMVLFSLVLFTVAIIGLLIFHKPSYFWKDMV", "assay": "Drug metabolism assessed as human NTPDase-1-mediated compound hydrolysis expressed in African green monkey COS7 cells at 100 uM after 1 hr by HPLC analysis", "outline": "as §1"}, "[4]": {"biological_target": "T4, Ectonucleotide pyrophosphatase/phosphodiesterase family member 3 (Homo sapiens, UniProt O14638)", "T4 sequence (O14638 whole entry)": "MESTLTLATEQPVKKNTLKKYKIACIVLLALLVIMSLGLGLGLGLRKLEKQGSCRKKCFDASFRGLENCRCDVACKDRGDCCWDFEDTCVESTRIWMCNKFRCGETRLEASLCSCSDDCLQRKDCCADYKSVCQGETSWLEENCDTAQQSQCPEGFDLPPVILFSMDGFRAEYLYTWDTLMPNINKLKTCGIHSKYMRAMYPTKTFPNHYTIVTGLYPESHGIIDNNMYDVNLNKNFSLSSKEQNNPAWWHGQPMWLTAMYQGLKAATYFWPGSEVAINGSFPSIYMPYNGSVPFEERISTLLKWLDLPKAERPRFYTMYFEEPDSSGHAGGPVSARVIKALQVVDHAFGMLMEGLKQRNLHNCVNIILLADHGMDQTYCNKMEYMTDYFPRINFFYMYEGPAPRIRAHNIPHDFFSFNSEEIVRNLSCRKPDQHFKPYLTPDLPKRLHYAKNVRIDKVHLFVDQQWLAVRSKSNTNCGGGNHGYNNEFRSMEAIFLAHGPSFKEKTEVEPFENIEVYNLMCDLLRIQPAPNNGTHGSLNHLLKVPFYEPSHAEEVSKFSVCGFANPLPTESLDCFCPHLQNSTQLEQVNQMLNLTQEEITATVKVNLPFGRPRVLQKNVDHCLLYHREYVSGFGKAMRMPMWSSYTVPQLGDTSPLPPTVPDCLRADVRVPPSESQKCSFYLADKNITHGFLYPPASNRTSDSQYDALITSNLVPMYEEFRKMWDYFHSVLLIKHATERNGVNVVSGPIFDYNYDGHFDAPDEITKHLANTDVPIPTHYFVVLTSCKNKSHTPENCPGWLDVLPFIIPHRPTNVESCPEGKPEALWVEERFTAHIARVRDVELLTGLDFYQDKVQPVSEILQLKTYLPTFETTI", "assay": "Drug metabolism assessed as human NPP3-mediated compound hydrolysis expressed in African green monkey COS7 cells at 100 uM after 1 hr by HPLC analysis"}, "[5]": {"biological_target": "T5, Ectonucleoside triphosphate diphosphohydrolase 3 (Homo sapiens, UniProt O75355)", "T5 sequence (O75355 whole entry)": "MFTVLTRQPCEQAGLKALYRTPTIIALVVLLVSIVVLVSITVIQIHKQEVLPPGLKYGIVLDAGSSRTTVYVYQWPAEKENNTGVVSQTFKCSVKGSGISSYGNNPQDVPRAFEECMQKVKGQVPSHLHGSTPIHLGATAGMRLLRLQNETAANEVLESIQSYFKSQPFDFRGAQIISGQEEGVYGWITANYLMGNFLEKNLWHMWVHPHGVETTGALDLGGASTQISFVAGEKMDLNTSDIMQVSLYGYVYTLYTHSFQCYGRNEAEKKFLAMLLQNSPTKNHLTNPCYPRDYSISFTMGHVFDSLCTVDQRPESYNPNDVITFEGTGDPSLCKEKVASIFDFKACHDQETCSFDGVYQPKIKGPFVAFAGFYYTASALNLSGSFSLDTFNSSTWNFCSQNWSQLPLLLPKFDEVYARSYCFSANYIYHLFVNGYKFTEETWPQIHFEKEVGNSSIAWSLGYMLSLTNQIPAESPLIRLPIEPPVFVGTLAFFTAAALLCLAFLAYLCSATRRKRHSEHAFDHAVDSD", "assay": "Drug metabolism assessed as human NTPDase-3-mediated compound hydrolysis expressed in African green monkey COS7 cells at 100 uM after 1 hr by HPLC analysis", "outline": "as §1"}}, "data": [{"smiles": "Nc1ncnc2c1ncn2[C@@H]1O[C@H](COP(=O)(O)OP(=O)(O)OP(=O)(O)O)[C@@H](O)[C@H]1O", "note": "[ADENOSINE TRIPHOSPHATE]", "values": [{"measurement": "Drug metabolism", "setting": "[1]", "result": 1051, "unit": "nmol/min/mg"}, {"measurement": "Drug metabolism", "setting": "[2]", "result": 67, "unit": "nmol/min/mg"}, {"measurement": "Drug metabolism", "setting": "[3]", "result": 807, "unit": "nmol/min/mg"}, {"measurement": "Drug metabolism", "setting": "[4]", "result": 54, "unit": "nmol/min/mg"}, {"measurement": "Drug metabolism", "setting": "[5]", "result": 240, "unit": "nmol/min/mg"}]}]}
